Screens from PubChem.
RGS4 inh: human RGS4 inhibition; P49798; HEK293 M3R/RGS4 inducible, Fluo-4 calcium flux; hits give high values; triggered by carbachol at its EC20; B-score at 10 µM; 310,000 compounds, 0.45% hits;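 active = B-score, a plate-corrected calcium signal, over three deviations above library mean, with baseline fluorescence within five deviations of library mean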;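 also: RGS4 expression induced by doxycycline in cells with stable M3 receptor; B-score is computed from the integrated fluorescence ratio over baseline after carbachol; higher B-score means a larger calcium signal and so more RGS4 inhibition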
Target sequence (P49798 whole entry, looked up): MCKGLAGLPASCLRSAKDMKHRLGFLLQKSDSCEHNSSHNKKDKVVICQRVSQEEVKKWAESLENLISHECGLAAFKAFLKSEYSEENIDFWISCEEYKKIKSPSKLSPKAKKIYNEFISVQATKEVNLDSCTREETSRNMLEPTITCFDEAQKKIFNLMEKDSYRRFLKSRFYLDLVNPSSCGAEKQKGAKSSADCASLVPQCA
MrgX1 PAM: allosterically activates human MrgX1 receptor signaling | MrgX1-HEK293, Fluo-4 calcium flux, FDSS; hits give high values | Q96LB2 | 310,000 compounds, 0.63% hits | B-score at 10 µM;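 active = plate-corrected calcium response at least 3 library SD above typical, normal starting fluorescence, not activating the receptor alone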;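 also: compound read alongside a low EC10 to EC30 dose of BAM8-22 agonist; peak minus trough fluorescence over baseline measured at the second addition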
Target sequence (Q96LB2 whole entry, looked up): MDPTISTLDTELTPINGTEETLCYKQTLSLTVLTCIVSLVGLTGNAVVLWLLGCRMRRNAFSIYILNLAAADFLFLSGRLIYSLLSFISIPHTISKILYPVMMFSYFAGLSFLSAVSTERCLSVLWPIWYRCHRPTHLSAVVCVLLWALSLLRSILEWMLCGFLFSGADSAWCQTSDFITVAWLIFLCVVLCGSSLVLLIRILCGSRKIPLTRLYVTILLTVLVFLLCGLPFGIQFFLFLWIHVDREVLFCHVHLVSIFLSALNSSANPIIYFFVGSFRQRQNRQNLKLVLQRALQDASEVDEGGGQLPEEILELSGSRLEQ
MrgX1 agonist: human MrgX1 receptor agonism, primary screen. Q96LB2. MrgX1-HEK293 cells, Fluo-4 calcium fluorescence, agonist mode; hits give high values. B-score at 10 µM. 310,000 compounds, 0.44% hits;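 active = calcium response B-score plate-corrected fluorescence ratio at least 3 library SD, with starting fluorescence B-score inside 5 SD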
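Assay system: MrgX1-expressing HEK293 cells / Amount: fifteen thousand cells per well / Doses: test compound in the initial addition of three / Timing: cells plated overnight, dye loaded 0.5 h 37 °C, 0.5 h room temperature / Technique: kinetic calcium dye fluorescence, Fluo-4 NW / Control set: positive and negative controls per plate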
MrgX1 antag: human MrgX1 receptor antagonism, primary screen. MRGX1-HEK293 calcium flux, Fluo-4, BAM8-22 antagonism; hits give low values. B-score at 10 µM. 310,000 compounds, 1.3% hits. AID 588676;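 active = calcium-response B-score plate-corrected more than 3 library SD below zero, starting fluorescence within 5 deviations, no agonist response on first addition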;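 also: peak minus trough fluorescence over baseline after final BAM8-22 challenge near maximal dose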
RGS4 act: potentiators or activators of RGS4 | HEK293 M3R/inducible RGS4, carbachol calcium flux Fluo4; hits give low values | B-score at 10 µM | 310,000 compounds, 0.92% hits;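 active = B-score of the integrated calcium signal more than 4 SD below the library mean, with starting fluorescence not abnormally high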;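 also: negative B-score means reduced calcium response which marks RGS4 activation or potentiation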
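Test system: HEK293 cells with stable M3R and inducible RGS4; also added: carbachol at ECmax as muscarinic agonist stimulus; schedule: dye loading 30 min 37 °C, buffer rest 30 min RT; technique: kinetic calcium fluorescence imaging with Fluo4-AM dye, 2 µM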
RGS4 act valid: confirmation of RGS4 activators; shares compounds with RGS4 act; HEK293 M3R/RGS4 inducible, carbachol calcium flux Fluo4; inhibition, % at 10 µM; 1,100 compounds, 89% hits;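 active = inhibition above 3 SD of the buffer control wells, cut at about 41% in these data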;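 also: signal is the integrated peak-minus-minimum Fluo4 fluorescence over baseline ratio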
RGS4 act ctr: activity in cells without induced RGS4 expression | shares compounds with RGS4 act | AID 602283 | 1,100 compounds, 82% hits | HEK293 M3R non-induced RGS4, Fluo4 calcium flux; after carbachol challenge at its EC90 | inhibition, % at 10 µM;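 active = inhibition exceeding 3 SD of buffer-only control wells, cut at about 26% in these data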;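 also: percent drop in integrated peak-minus-baseline over baseline Fluo4 ratio after carbachol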
Numbers stand for hits; – = inactive; · = no result given. A selection: hits, their analogues and other compounds. The true share with any hit is near 3.5%.

SMILES | RGS4 inh | MrgX1 PAM | MrgX1 agonist | MrgX1 antag | RGS4 act | RGS4 act valid | RGS4 act ctr
CCOC(=O)c1cc(C)n(-c2ccccc2)c1C | – | – | – | – | – | · | ·
COc1ccc2nc(NC(=O)C3COc4ccccc4O3)sc2c1 (configuration not stated) | – | – | – | – | – | · | ·
O=C(O)c1cccc(NC(=S)NC(NC(=O)c2cccc([N+](=O)[O-])c2)C(Cl)(Cl)Cl)c1 (configuration not stated) | – | – | – | – | – | · | ·
Cc1ccc(/C=C/S(=O)(=O)Nc2ccc(C)cc2)cc1 | – | – | – | – | -9.8 | 90 | 44
CC(=O)NN1C(=O)/C(=C\c2ccc(Cl)cc2)SC1=S | – | – | – | – | -12 | – | –
Fc1cccc(-c2cc3nc4c(c(NCc5ccco5)n3n2)CCCC4)c1 | – | – | – | – | -8.1 | 86 | 45
CC(C)(O)C#Cc1ccc(CN2CCN(C3CCCCC3)C(CCO)C2)s1 (configuration not stated) | – | – | – | – | -7.8 | 64 | 26
c1ccc(-c2cc(-c3nc4ccccc4[nH]3)c3ccccc3n2)cc1 | – | – | – | – | -9.6 | 94 | 77
Cc1cccc(NS(=O)(=O)c2ccc(C(=O)N3CCN(c4ccccc4O)CC3)cc2)c1C | – | – | – | – | -8.3 | 85 | 70
COc1ccc(-c2cn[nH]c2-c2ccc(OCc3ccccc3)cc2O)cc1 | – | – | – | – | -9.7 | – | –
CCN(CC)C1CCN(C(=O)c2cc(COc3ccccc3SC)on2)C1 (configuration not stated) | – | – | – | – | – | · | ·
CC(=Nc1ccc(Br)cc1)c1sc2ccccc2c1O | – | – | – | – | – | · | ·
O=C1N/C(=C/c2ccc(N3CCOCC3)o2)C(=O)N1c1ccccc1 | · | – | – | – | · | · | ·
CCOC(=O)C1=C(C)NC(C)=C(C(=O)OCC)C1C(=O)OCC(=O)NC1(C#N)CCCCC1 | – | – | – | – | -11 | 46 | –
O=C(COC(=O)C1CCN(c2ccc(C(F)(F)F)cn2)CC1)NCCc1ccccc1 | – | – | – | – | – | · | ·
CC1CCCN(C(=O)C2CCN(S(=O)(=O)c3ccc4c(c3)CC(C)N4C(=O)C3CC3)CC2)C1 (configuration not stated) | – | – | – | – | – | · | ·
CCCCOc1ccc(C(O)C(CN2CCCCC2)c2ccccc2)cc1 (configuration not stated) | – | – | – | – | -7.6 | 58 | 84
COc1cccc(C(=O)Nc2cccc(-c3nnc(-c4ccccc4)o3)c2)c1 | – | – | – | – | -11 | 76 | 37
CN(C)CCOC(C1CCCCC1)C1CCCCC1 | – | – | – | – | -9.1 | 90 | 68
CC1=CC2=NC(=O)/C(=C/c3cccn3Cc3ccccc3)C(=N)N2O1 | – | – | – | – | – | · | ·
CN(C)C(C)(C)C#CCC(c1ccccc1)c1ccccc1 | – | – | – | – | -8.2 | 90 | 59
CCN(CC)CCNC(=O)c1ccc(NC(=O)c2cccc(S(=O)(=O)Nc3ccc(C)cc3)c2)cc1 | – | – | – | – | -12 | 92 | 69
O=C(NCc1ccc(OC(F)(F)F)cc1)C1CCC(=O)N(C2CC2)C1 (configuration not stated) | – | · | · | · | – | · | ·
CCCS(=O)(=O)N1CCCC(C(=O)Oc2ccc(C)c(C)c2)C1 (configuration not stated) | – | – | – | – | – | · | ·
CN(CC(=O)Nc1ccccc1Sc1ccccc1)C1CCCCC1 | – | – | – | – | -8.2 | 94 | 89
SMILES | RGS4 inh | MrgX1 PAM | MrgX1 agonist | MrgX1 antag | RGS4 act | RGS4 act valid | RGS4 act ctr
Cc1ccc(S(=O)(=O)N/N=C2/CC(c3ccccc3)Oc3ccccc32)cc1[N+](=O)[O-] (configuration not stated) | – | – | – | – | – | · | ·
CCCCOc1ccc(S(=O)(=O)n2c(C)nc3ccccc32)cc1 | – | – | – | – | -8.3 | 93 | 96
O=C(NCc1ccc2c(c1)OCO2)c1ccc(C2SCC(=O)N2Cc2ccco2)cc1 (configuration not stated) | – | – | – | – | -7.7 | 71 | 84
S=c1[nH]nc(-c2ccc(Br)cc2)n1Cc1ccco1 | – | – | – | – | -8 | 93 | 78
Cc1cc(/C=C(/C#N)c2nc3ccccc3[nH]2)c(C)n1-c1cc(C(=O)O)cc(C(=O)O)c1 | – | · | · | · | -7.9 | 52 | 44
CN(CC(=O)Nc1ccc(Cl)cc1)C(=O)c1cc(-c2cccs2)nn1-c1ccccc1 | – | – | – | – | -8.5 | 88 | 42
CCN(CCN(C)C)C(=O)c1ccc2c(c1NCCO)C(=O)c1ccccc1C2=O | – | – | – | – | – | · | ·
O=C(O)CN1C(=O)/C(=C\c2cccc(OCc3ccccc3)c2)SC1=S | – | – | – | – | – | · | ·
COc1cc2c(cc1OC)CN(c1ccc(F)cc1[N+](=O)[O-])CC2 | – | – | – | – | – | · | ·
COc1ccc(C(=O)NNC(=O)CSc2nnc(C3CC3)n2C)cc1 | – | – | – | – | – | · | ·
COc1ccc(C(=O)CCN2CCN(c3ccc(OC)cc3)CC2)cc1 | – | – | – | – | – | · | ·
Cn1c(SCc2c(Cl)cccc2Cl)nnc1-c1cccs1 | – | – | – | – | -12 | 74 | 84
CN(C(=O)c1ccc(OC2CCN(CCc3ccccc3)CC2)cc1)C1CCCCC1 | – | – | – | – | -8.9 | – | –
O=C(COc1ccccc1C(=O)c1cnn(-c2ccccc2)c1)Nc1ccc2ccccc2c1 | – | – | – | – | – | · | ·
Cc1ccc(NC(=S)NC(NC(=O)c2ccccc2C)C(Cl)(Cl)Cl)c(C)c1 (configuration not stated) | – | – | – | – | -8.5 | – | –
O=C(CNC(=O)N1CC(=O)Nc2ccccc21)NCc1cccc(Cl)c1 | – | – | – | – | – | · | ·
C=CCSc1n[nH]c2nc3c(c(=O)n12)C1(CCCC1)Cc1ccccc1-3 | · | – | – | – | · | · | ·
CCOC(=O)c1cc(NC(=O)Cc2ccc(S(=O)(=O)N3CCOCC3)s2)cc(C(=O)OCC)c1 | – | – | – | – | -8 | 64 | 36
CCOC(=O)C1CCCN(C(=O)c2ccc3nc(-c4cccc(OC)c4)oc3c2)C1 (configuration not stated) | – | – | – | – | -8.7 | 54 | 84
CSc1ccc(CN(C)C(=O)C(c2ccccc2)c2ccccc2)cc1 | – | – | – | – | – | · | ·
COCCN(C(=O)Nc1ccccc1OC)c1nc2ccccc2s1 | – | – | – | – | -7.7 | 92 | 91
Cc1ccc(-c2nc3ccccn3c2NCc2ccc3c(c2)OCO3)cc1 | – | – | – | – | -9.5 | 89 | 71
COc1cccc(N2CCN(S(=O)(=O)c3ccc(-n4cnnn4)cc3)CC2)c1 | – | – | – | – | – | · | ·
CC(=O)N(C)c1ccc(NC(=O)Nc2ccc(Cl)cc2)cc1 | – | – | – | – | -8.3 | 93 | 68
